Measured values taken from article PMC11406655 (Therapeutic Advances in Hematology, 2024).
Where “and” joins values, the source holds several entries; their conditions need not be identical. Identical values can stand only once.

Legend:
[1] = test system: patients with relapsed and/or refractory MDS, CMML, or AML; experiment: Clinical response per International Working Group criteria, PFS and OS; assay type: in vivo, human
[2] = test system: patients with relapsed and/or refractory MDS, CMML, or AML; experiment: Safety: adverse events, dose-limiting toxicities and deaths; assay type: in vivo, human
How it was run: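 Open-label, multicenter part 1 in adults with relapsed/refractory MDS, CMML or secondary AML. The 300 mg dose-expansion cohort took the test compound orally once daily with water only, at about the same time (±4 h), on every day of 28-day cycles. Deaths were split into ⩽30 days or >30 days after the last dose. The analysis covered all patients given at least one dose.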

SMILES: CC(=O)N1CCC(Nc2cc(C(=O)NC[C@H](O)CN3CCc4ccccc4C3)ncn2)CC1 [GSK3326595]
- Best overall response: CR ([1]; 300 mg once daily oral, n = 17): 0 n (%)
- Best overall response: Disease progression ([1]; 300 mg once daily oral, n = 17): 9 (53) n (%)
- Best overall response: HI ([1]; 300 mg once daily oral, n = 17): 0 n (%)
- Best overall response: Not evaluable ([1]; 300 mg once daily oral, n = 17): 3 (18) n (%)
- Best overall response: PR ([1]; 300 mg once daily oral, n = 17): 0 n (%)
- Best overall response: SD ([1]; 300 mg once daily oral, n = 17): 4 (24) n (%)
- Best overall response: SD lasting <8 weeks ([1]; 300 mg once daily oral, n = 17): 2 (12) n (%)
- Best overall response: SD lasting ⩾8 weeks ([1]; 300 mg once daily oral, n = 17): 2 (12) n (%)
- Best overall response: mCR ([1]; 300 mg once daily oral, n = 17): 1 (6) n (%)
- Clinical benefit rate (CR + mCR + PR + SD ⩾8 weeks + HI) ([1]; 300 mg once daily oral, n = 17): 3 (18) n (%)
- Overall response rate (CR + mCR + PR) ([1]; 300 mg once daily oral, n = 17): 1 (6) n (%)
- Best overall response: CR ([1]; 400 mg once daily oral, n = 13): 0 n (%)
- Best overall response: Disease progression ([1]; 400 mg once daily oral, n = 13): 4 (31) n (%)
- Best overall response: HI ([1]; 400 mg once daily oral, n = 13): 0 n (%)
- Best overall response: Not evaluable ([1]; 400 mg once daily oral, n = 13): 4 (31) n (%)
- Best overall response: PR ([1]; 400 mg once daily oral, n = 13): 0 n (%)
- Best overall response: SD ([1]; 400 mg once daily oral, n = 13): 5 (38) n (%)
- Best overall response: SD lasting <8 weeks ([1]; 400 mg once daily oral, n = 13): 3 (23) n (%)
- Best overall response: SD lasting ⩾8 weeks ([1]; 400 mg once daily oral, n = 13): 2 (15) n (%)
- Best overall response: mCR ([1]; 400 mg once daily oral, n = 13): 0 n (%)
- Clinical benefit rate (CR + mCR + PR + SD ⩾8 weeks + HI) ([1]; 400 mg once daily oral, n = 13): 2 (15) n (%)
- Duration of complete marrow remission ([1]; 1 patient, plain language summary): approximately 8 months
- Clinical benefit rate (CR + mCR + PR + SD ⩾8 weeks + HI) ([1]; Total, 400 or 300 mg once daily oral, N = 30): 5 (17) n (%)
- Best overall response: CR ([1]; Total, N = 30): 0 n (%)
- Best overall response: Disease progression ([1]; Total, N = 30): 13 (43) n (%)
- Best overall response: HI ([1]; Total, N = 30): 0 n (%)
- Best overall response: Not evaluable ([1]; Total, N = 30): 7 (23) n (%)
- Best overall response: PR ([1]; Total, N = 30): 0 n (%)
- Best overall response: SD ([1]; Total, N = 30): 9 (30) n (%)
- Best overall response: SD lasting <8 weeks ([1]; Total, N = 30): 5 (17) n (%)
- Best overall response: SD lasting ⩾8 weeks ([1]; Total, N = 30): 4 (13%) n (%) and 4 (13) n (%)
- Best overall response: mCR ([1]; Total, N = 30): 1 (3%) n (%) and 1 (3) n (%)
- Overall response rate (CR + mCR + PR) ([1]; Total, N = 30): 1 (3) n (%)
- Patients meeting CBR criteria ([1]; Total, N = 30): 17%
- Patients not evaluable ([1]; Total, N = 30): 23%
- Patients with disease progression while on study treatment ([1]; Total, N = 30): 43%
- Duration of mCR ([1]; one patient with MDS, 300-mg cohort): 245 days
- Died (during the study) ([2]; 300 mg, n = 17): 14 (82%) n (%)
- GSK3326595-related TEAE: AE leading to study treatment withdrawn ([2]; 300 mg, n = 17): 2 (12) n (%)
- GSK3326595-related TEAE: Anemia ([2]; 300 mg, n = 17): 2 (12) n (%)
- GSK3326595-related TEAE: Any SAE ([2]; 300 mg, n = 17): 3 (18) n (%)
- GSK3326595-related TEAE: Any TEAEs ([2]; 300 mg, n = 17): 13 (76) n (%)
- GSK3326595-related TEAE: Any grade 3/4 TEAE ([2]; 300 mg, n = 17): 8 (47%) n (%) and 8 (47) n (%)
- GSK3326595-related TEAE: Decreased appetite ([2]; 300 mg, n = 17): 3 (18) n (%)
- GSK3326595-related TEAE: Decreased platelet count ([2]; 300 mg, n = 17): 5 (29) n (%)
- GSK3326595-related TEAE: Dysgeusia ([2]; 300 mg, n = 17): 4 (24) n (%)
- GSK3326595-related TEAE: Fatal SAE ([2]; 300 mg, n = 17): 1 (6) n (%)
- GSK3326595-related TEAE: Fatigue ([2]; 300 mg, n = 17): 2 (12) n (%)
- GSK3326595-related TEAE: Nausea ([2]; 300 mg, n = 17): 4 (24) n (%)
- GSK3326595-related TEAE: Neutrophil count decreased ([2]; 300 mg, n = 17): 2 (12) n (%)
- GSK3326595-related TEAE: Thrombocytopenia ([2]; 300 mg, n = 17): 2 (12) n (%)
- TEAE: AE leading to dose interruption ([2]; 300 mg, n = 17): 10 (59) n (%)
- TEAE: AE leading to dose reduction ([2]; 300 mg, n = 17): 1 (6) n (%)
- TEAE: AE leading to study treatment withdrawn ([2]; 300 mg, n = 17): 3 (18) n (%)
- TEAE: Anemia ([2]; 300 mg, n = 17): 7 (41) n (%)
- TEAE: Any AE ([2]; 300 mg, n = 17): 17 (100) n (%)
- TEAE: Any SAE ([2]; 300 mg, n = 17): 12 (71) n (%)
- TEAE: Decreased appetite ([2]; 300 mg, n = 17): 4 (24) n (%)
- TEAE: Decreased platelet count ([2]; 300 mg, n = 17): 8 (47) n (%)
- TEAE: Diarrhea ([2]; 300 mg, n = 17): 7 (41) n (%)
- TEAE: Dysgeusia ([2]; 300 mg, n = 17): 7 (41) n (%)
- TEAE: Dyspnea ([2]; 300 mg, n = 17): 6 (35) n (%)
- TEAE: Fatal SAE ([2]; 300 mg, n = 17): 5 (29%) n (%) and 5 (29) n (%)
- TEAE: Fatigue ([2]; 300 mg, n = 17): 6 (35) n (%)
- TEAE: Nausea ([2]; 300 mg, n = 17): 5 (29) n (%)
- Died (during the study) ([2]; 400 mg, n = 13): 11 (85%) n (%)
- GSK3326595-related TEAE: AE leading to study treatment withdrawn ([2]; 400 mg, n = 13): 0 n (%)
- GSK3326595-related TEAE: Anemia ([2]; 400 mg, n = 13): 1 (8) n (%)
- GSK3326595-related TEAE: Any SAE ([2]; 400 mg, n = 13): 3 (23) n (%)
- GSK3326595-related TEAE: Any TEAEs ([2]; 400 mg, n = 13): 9 (69) n (%)
- GSK3326595-related TEAE: Any grade 3/4 TEAE ([2]; 400 mg, n = 13): 5 (38%) n (%) and 5 (38) n (%)
- GSK3326595-related TEAE: Decreased appetite ([2]; 400 mg, n = 13): 1 (8) n (%)
- GSK3326595-related TEAE: Decreased platelet count ([2]; 400 mg, n = 13): 3 (23) n (%)
- GSK3326595-related TEAE: Dysgeusia ([2]; 400 mg, n = 13): 3 (23) n (%)
- GSK3326595-related TEAE: Fatal SAE ([2]; 400 mg, n = 13): 0 n (%)
- GSK3326595-related TEAE: Fatigue ([2]; 400 mg, n = 13): 4 (31) n (%)
- GSK3326595-related TEAE: Nausea ([2]; 400 mg, n = 13): 2 (15) n (%)
- GSK3326595-related TEAE: Neutrophil count decreased ([2]; 400 mg, n = 13): 2 (15) n (%)
- GSK3326595-related TEAE: Thrombocytopenia ([2]; 400 mg, n = 13): 1 (8) n (%)
